Laboratory results published in ChEMBL document CHEMBL5154825, “Discovery of V-0219: A Small-Molecule Positive Allosteric Modulator of the Glucagon-Like Peptide-1 Receptor toward Oral Treatment for "Diabesity"” (J Med Chem, 2022).
The source made the active and inactive calls. The calls are words filed in the database; no cut-off is given here.

Experiments:
[1] = biological target: T1, Glucagon-like peptide 1 receptor (Rattus norvegicus) (UniProt P32301); test: Positive allosteric modulator activity at GLP-1R in rat INS1 beta-cells assessed potentiation of GLP-1(7-36)NH2 induced insulin secretion at 1 uM incubated for 30 mins in presence of 15 mM of glucose by ELISA; assay type: cell-based; details: filed as positive allosteric modulator
T1 sequence (whole entry): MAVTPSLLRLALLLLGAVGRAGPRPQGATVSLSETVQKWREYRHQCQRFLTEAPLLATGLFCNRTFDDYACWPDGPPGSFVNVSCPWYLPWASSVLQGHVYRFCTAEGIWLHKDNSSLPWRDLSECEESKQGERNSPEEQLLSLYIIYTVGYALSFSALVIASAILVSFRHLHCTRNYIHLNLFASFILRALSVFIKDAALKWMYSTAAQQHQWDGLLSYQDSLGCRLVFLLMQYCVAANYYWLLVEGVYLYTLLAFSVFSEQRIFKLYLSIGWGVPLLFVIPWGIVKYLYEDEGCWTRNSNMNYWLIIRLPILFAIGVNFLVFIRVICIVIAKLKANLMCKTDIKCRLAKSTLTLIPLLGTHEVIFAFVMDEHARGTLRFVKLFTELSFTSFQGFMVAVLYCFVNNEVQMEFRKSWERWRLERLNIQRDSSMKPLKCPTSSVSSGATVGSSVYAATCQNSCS
Method in brief: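 Rat INS-1 cells held in glucose-free medium for 1.5 h (100,000 cells/well). […] Medium was centrifuged at 4 °C and secreted insulin measured by ELISA.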

[2] = biological target: T2, Glucagon-like peptide 1 receptor (Rattus norvegicus, UniProt P32301); test: Positive allosteric modulator activity at GLP-1R in rat INS1 beta-cells assessed potentiation of GLP-1(7-36)NH2 induced insulin secretion incubated for 30 mins in presence of high glucose condition by ELISA; assay type: cell-based
T2 sequence (P32301 whole entry): T1 sequence (whole entry)

[3] = Effective permeability of compound in PBS buffer at pH 7.4 at 50 to 100 uM after 5 hrs by PAMPA; assay type: ADME; details: pH 7.4, 5 h, dose 50-100 µM
[4] = Toxicity in Wistar rat assessed hypolocomotion at 0.5 to 1 mg/kg, ip measured after 30 mins by elevated plus-maze analysis; details: in vivo, 0.5 h
[5] = Toxicity in Wistar rat assessed anxiety like behavior at 0.5 to 1 mg/kg, ip measured after 30 mins by elevated plus-maze analysis; assay type: organism-based; details: in vivo, 0.5 h, dose 0.5-1 mg/kg
Method in brief: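 Male Wistar rats, naive to the maze, were handled for 7 days. Compound at 0.5 or 1 mg/kg ip in saline/DMSO (0.2%). 30 min after dosing, each rat was placed in the maze centre facing an open arm, and open-arm entries and % time in open arms were scored over 5 min. No retesting; 8 animals.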

Activity [1]	EC50 [2] [pM]	Peff [3]	Compound	Activity [4]	Activity [5]
Active	–	–	NC(=O)C1CCN(Cc2nc(-c3ccc(C(F)(F)F)cc3)no2)CC1	–	–
–	8	Active	FC(F)(F)c1ccc(-c2noc(CN3CCCC(CN4CCOCC4)C3)n2)cc1 (stereo unspecified)	Non-Toxic	Non-Toxic
Active	–	–	FC(F)(F)c1ccc(-c2noc(CN3CCCCC3CCc3ccccn3)n2)cc1 (stereo unspecified)	–	–
